In experiment [1] the target is E3 ubiquitin-protein ligase Mdm2 (Homo sapiens, UniProt Q00987). Kind of experiment: Inhibition of HDM2 expressed in Escherichia coli BL21 (DE3) assessed as inhibition of HDM2 binding to p53 protein by fluorescence anisotropy competition method. The method in brief: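 Fluorescence anisotropy competition: HDM2(11–119) at 2.2 μM with 30 nM fluorescein-labeled human p53(15–29) (protein in 70-fold molar excess) in 10 mM Tris-HCl pH 7.6, 150 mM NaCl, 0.50 mM EDTA, 2 mM β-mercaptoethanol, incubated room temperature 1 h or 4 °C overnight. Competitor diluted in water from ~10−2 M stocks. Anisotropy read at 25 °C in triplicate; IC50 from nonlinear fit with slope factor.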
E3 ubiquitin-protein ligase Mdm2, sequence (Q00987 whole entry): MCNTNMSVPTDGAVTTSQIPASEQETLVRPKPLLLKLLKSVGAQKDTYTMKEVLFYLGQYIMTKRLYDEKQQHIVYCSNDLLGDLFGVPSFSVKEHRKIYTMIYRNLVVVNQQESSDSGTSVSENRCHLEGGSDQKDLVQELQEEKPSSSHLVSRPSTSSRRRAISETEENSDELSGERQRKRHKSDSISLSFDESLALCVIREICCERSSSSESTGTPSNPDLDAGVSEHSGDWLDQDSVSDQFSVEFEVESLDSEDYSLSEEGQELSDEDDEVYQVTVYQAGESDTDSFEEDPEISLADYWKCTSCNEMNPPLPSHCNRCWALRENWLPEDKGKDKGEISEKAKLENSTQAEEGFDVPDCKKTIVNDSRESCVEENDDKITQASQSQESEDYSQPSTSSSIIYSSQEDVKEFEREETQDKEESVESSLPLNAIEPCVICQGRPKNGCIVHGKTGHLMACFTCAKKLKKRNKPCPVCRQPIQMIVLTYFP

A further experiment deals with T1, Protein Mdm4 (Homo sapiens, UniProt O15151).
T1 sequence (O15151 whole entry): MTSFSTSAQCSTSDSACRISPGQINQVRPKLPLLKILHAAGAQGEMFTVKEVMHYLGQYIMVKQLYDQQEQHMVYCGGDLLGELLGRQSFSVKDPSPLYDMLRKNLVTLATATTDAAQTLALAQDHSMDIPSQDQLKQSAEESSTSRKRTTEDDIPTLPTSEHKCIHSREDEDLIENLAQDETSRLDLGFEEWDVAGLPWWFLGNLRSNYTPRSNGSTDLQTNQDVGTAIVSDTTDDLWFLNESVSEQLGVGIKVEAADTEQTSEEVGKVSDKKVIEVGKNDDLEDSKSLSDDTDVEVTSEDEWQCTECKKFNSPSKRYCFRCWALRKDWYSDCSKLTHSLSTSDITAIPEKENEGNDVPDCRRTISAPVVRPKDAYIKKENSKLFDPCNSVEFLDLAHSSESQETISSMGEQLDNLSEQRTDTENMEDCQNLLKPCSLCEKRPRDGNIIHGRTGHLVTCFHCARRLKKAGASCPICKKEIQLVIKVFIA
The experiment in a line: Inhibition of GST-tagged HDMX expressed in Escherichia coli BL21 (DE3) assessed as inhibition of HDMX binding to p53 protein by fluorescence anisotropy competition method. A general note: In fluorescence polarisation assays a small probe gives low polarisation when free and higher when bound to something large.

On to `Cc1ccc(CCNC(=O)N(CC(CCCCN)N(CC(CCC(=O)O)NC(=O)CCC(C)C)C(=O)NCCCC2CCCCC2)C(CCC(=O)O)CN(CCC(N)=O)C(=O)NCCCc2ccc(Br)cc2)cc1` (centres undefined), for which the IC50 (as a rule, the concentration at which inhibition is half-maximal) in experiment [1] (read-out: IC50) worked out at 2.3 µM; on Protein Mdm4 (read-out: IC50), 3.2 µM. For `NCCCC[C@@H](CN(C(=O)NCCCC1CCCCC1)[C@@H](CCCCN)CN(C(=O)NCCc1ccc(Br)cc1)[C@@H](CCCCN)CN(CCC(N)=O)C(=O)NCCCc1ccc(F)cc1)NC(N)=O`, the IC50 result (in experiment [1]; at Protein Mdm4) was “Not Active” each time.

With `NCCCCC(CN(C(=O)NCCc1ccc(Br)cc1)C(CCC(=O)O)CN(CCC(N)=O)C(=O)NCCCc1ccc(Br)cc1)N(CC(CCC(=O)O)NC(=O)NCC1CCCCC1)C(=O)NCCCC1CCCCC1` (centres undefined), the IC50 in experiment [1] (read-out: IC50) was found to be 6.6 µM; on Protein Mdm4 (read-out: IC50), 8 µM. The like results for `NCCCCC(CN(C(=O)NCCc1ccc(Br)cc1)C(CCC(=O)O)CN(CCC(N)=O)C(=O)NCCCc1ccc(Br)cc1)N(CC(CCC(=O)O)NC(=O)CCC1CCCCC1)C(=O)NCCCC1CCCCC1` (centres undefined) were, in that order, 2.8 µM and 7.5 µM.

As to `C=CCNC(=O)NC(CCC(=O)O)CN(C(=O)NCCCC1CCCCC1)C(CCCCN)CN(C(=O)NCCc1ccc(Br)cc1)C(CCC(=O)O)CN(CCC(N)=O)C(=O)NCCCc1ccc(Br)cc1` (centres undefined), the results for the IC50 (in experiment [1] (read-out: IC50); at Protein Mdm4 (read-out: IC50)) were 17 µM and 10 µM, respectively.

As for `NCCCCC(CN(C(=O)NCCc1ccc(Br)cc1)C(CCC(=O)O)CN(CCC(N)=O)C(=O)NCCCc1ccc(Br)cc1)N(CC(CCC(=O)O)NC(=O)Cc1ccccc1)C(=O)NCCCC1CCCCC1` (centres undefined), the figures for the IC50 (in experiment [1] (read-out: IC50); on Protein Mdm4 (read-out: IC50)) were 10.5 µM and 7.6 µM, respectively. For the molecule `Cc1ccc(CCNC(=O)N(CC(CCCCN)N(CC(CCC(=O)O)NC(=O)CCC(C)C)C(=O)NCCCC2CCCCC2)C(CCC(=O)O)CN(CCC(N)=O)C(=O)NCCCc2ccc(F)cc2)cc1` (centres undefined), the IC50 in experiment [1] (read-out: IC50) came to 2.9 µM; at Protein Mdm4 (read-out: IC50), 5.1 µM.

Take `CC(C)CCC(=O)N[C@@H](CCCC(=O)O)CN(C(=O)NCCCC1CCCCC1)[C@@H](CCCCN)CN(C(=O)NCCc1ccc(Br)cc1)[C@@H](CCCC(=O)O)CN(CCC(N)=O)C(=O)NCCCc1ccc(F)cc1`: the IC50 came out at 5.9 µM in experiment [1] (read-out: IC50) and 41 µM at Protein Mdm4 (read-out: IC50). For `Cc1ccc(CCNC(=O)N(CC(CCCCN)N(CC(CCC(=O)O)NC(=O)CCC(C)C)C(=O)NCCCC2CCCCC2)C(CCC(=O)O)CN(CCC(N)=O)C(=O)NCCCCc2ccc(F)cc2)cc1` (centres undefined), in that order: 13 µM and 14 µM.

On to `NCCCCC(CN(C(=O)NCCc1ccc(Br)cc1)C(CCC(=O)O)CN(CCC(N)=O)C(=O)NCCCc1ccc(Br)cc1)N(CC(CCC(=O)O)NC(=O)[C@@H]1CCCN1)C(=O)NCCCC1CCCCC1` (some centres undefined), for which the values for the IC50 (in experiment [1] (read-out: IC50); at Protein Mdm4 (read-out: IC50)) were 8.2 µM and 10 µM, respectively. The like results for `NCCCCC(CN(C(=O)NCCc1ccc(Br)cc1)C(CCC(=O)O)CN(CCC(N)=O)C(=O)NCCCc1ccc(Br)cc1)N(CC(CCC(=O)O)NC(N)=O)C(=O)NCCCC1CCCCC1` (centres undefined) were, in that order, 6.4 µM and 6.5 µM. For `CC(C)CCC(=O)NC(CCC(=O)O)CN(C(=O)NCCCC1CCCCC1)C(CCCCN)CN(C(=O)NCCc1ccc(Br)cc1)C(CCC(=O)O)CN(CCC(N)=O)C(=O)NCCCc1ccc(Br)cc1` (centres undefined), in that order: 2.8 µM and 4.1 µM. For `CC(C)CCC(=O)NC(CCC(=O)O)CN(C(=O)NCCCC1CCCCC1)C(CCCCN)CN(C(=O)NCCc1ccc(Br)cc1)C(CCC(=O)O)CN(CCC(N)=O)C(=O)NCCCc1ccc(F)cc1` (centres undefined), in that order: 2.6 µM and 2.7 µM.

On to `CC(C)CCCNC(=O)N(CC(CCC(=O)O)NC(N)=O)C(CCCCN)CN(C(=O)NCCc1ccc(Br)cc1)C(CCC(=O)O)CN(CCC(N)=O)C(=O)NCCCc1ccc(Br)cc1` (centres undefined), for which the 50% inhibitory concentration (IC50) was 9.2 µM in experiment [1] (read-out: IC50) and 24 µM on Protein Mdm4 (read-out: IC50). In the case of `CC(C)CCCNC(=O)N(CC(CCC(=O)O)NC(N)=O)C(CCCCN)CN(C(=O)NCCc1ccc(Br)cc1)C(CCC(=O)O)CN(CCC(N)=O)C(=O)NCCCc1ccccc1` (centres undefined), the IC50 in experiment [1] (read-out: IC50) is 18 µM. Take `CC(C)CCCNC(=O)N(CC(CCC(=O)O)NC(N)=O)C(CCCCN)CN(C(=O)NCCCc1ccc(Br)cc1)C(CCC(=O)O)CN(CCC(N)=O)C(=O)NCCCc1ccccc1` (centres undefined): in experiment [1] (read-out: IC50), the IC50 came to 20 µM. For `NCCCCC(CN(C(=O)NCCc1ccc(Br)cc1)C(CCC(=O)O)CN(CCC(N)=O)C(=O)NCCCc1ccc(Br)cc1)N(CC(CCC(=O)O)NC(N)=O)C(=O)NCCCc1ccccc1` (centres undefined), the IC50 in experiment [1] (read-out: IC50) stood at 13 µM; at Protein Mdm4 (read-out: IC50), 20 µM.

For the molecule `CC(C)CCNC(=O)N(CC(CCC(=O)O)NC(N)=O)C(CCCCN)CN(C(=O)NCCc1ccc(Cl)cc1)C(CCC(=O)O)CN(CCC(N)=O)C(=O)NCCc1ccccc1` (centres undefined), the IC50 in experiment [1] (read-out: IC50) is over 100 µM. Consider `CC(C)CCCNC(=O)N(CC(CCC(=O)O)NC(N)=O)C(CCCCN)CN(C(=O)NCCc1ccc(Cl)cc1)C(CCC(=O)O)CN(CCC(N)=O)C(=O)NCCc1ccc(Cl)cc1` (centres undefined), for which the IC50 in experiment [1] (read-out: IC50) was determined as 63 µM. For `Cc1ccc(CCCNC(=O)N(CCC(N)=O)CC(CCC(=O)O)N(CC(CCCCN)N(CC(CCC(=O)O)NC(N)=O)C(=O)NCCCC(C)C)C(=O)NCCc2ccc(Br)cc2)cc1` (centres undefined), the IC50 in experiment [1] (read-out: IC50) is 24 µM; at Protein Mdm4 (read-out: IC50), 36 µM. With `CC(C)CCCCNC(=O)N(CC(CCC(=O)O)NC(N)=O)C(CCCCN)CN(C(=O)NCCc1ccc(Br)cc1)C(CCC(=O)O)CN(CCC(N)=O)C(=O)NCCCc1ccc(Br)cc1` (centres undefined), the IC50 (in experiment [1] (read-out: IC50); on Protein Mdm4 (read-out: IC50)) was 13 µM each time. For the molecule `NCCCCC(CN(C(=O)NCCc1ccc(Br)cc1)C(CCC(=O)O)CN(CCC(N)=O)C(=O)NCCCc1ccc(Br)cc1)N(CC(CCC(=O)O)NC(N)=O)C(=O)NCCCc1ccc(Br)cc1` (centres undefined), the IC50 worked out at 8.2 µM in experiment [1] (read-out: IC50) and 7.5 µM at Protein Mdm4 (read-out: IC50). The like results for `CC(C)CCC(=O)NC(CCC(=O)O)CN(CCC1CCC2(CCCCC2)CC1)C(CCCCN)CN(CCCCc1ccc(Br)cc1)[C@@H](CCC(=O)O)CN(CCCCCc1ccc(F)cc1)CCC(N)=O` (some centres undefined) were, in that order, over 100 µM and over 100 µM.

`CC(C)CCCNC(=O)N(CC(CCC(=O)O)NC(N)=O)C(CCCCN)CN(C(=O)NCCc1ccc(Cl)cc1)C(CCC(=O)O)CN(CCC(N)=O)C(=O)NCCc1ccccc1` (centres undefined): the IC50 in experiment [1] (read-out: IC50) is 85 µM. On to `CC(C)CCCNC(=O)N(CC(CCC(=O)O)NC(N)=O)C(CCCCN)CN(C(=O)NCCc1ccc(Cl)cc1)C(CCC(=O)O)CN(CCC(N)=O)C(=O)NCCCc1ccccc1` (centres undefined), for which the IC50 in experiment [1] (read-out: IC50) is 43 µM.

Take `CC(C)CCCNC(=O)N(CC(CCC(=O)O)NC(N)=O)C(CCCCN)CN(C(=O)NCCCc1ccccc1)C(CCC(=O)O)CN(CCC(N)=O)C(=O)NCCc1ccc(Br)cc1` (centres undefined): the IC50 in experiment [1] (read-out: IC50) amounted to 38 µM.

On to `CC(C)CCCNC(=O)N(CC(CCC(=O)O)NC(N)=O)C(CCCCN)CN(C(=O)NCCc1ccc(Br)cc1)C(CCC(=O)O)CN(CCC(N)=O)C(=O)NCCc1ccc(Br)cc1` (centres undefined), for which the half-maximal inhibitory concentration (IC50) in experiment [1] (read-out: IC50) came to 17 µM; at Protein Mdm4 (read-out: IC50), 41 µM. For `CC(C)CCCNC(=O)N(CC(CCC(=O)O)NC(N)=O)C(CCCCN)CN(C(=O)NCCc1ccc(Br)cc1)C(CCC(=O)O)CN(CCC(N)=O)C(=O)NCCCc1ccc([N+](=O)[O-])cc1` (centres undefined), in experiment [1] (read-out: IC50), the IC50 came to 41 µM. For `COc1ccc(CCCNC(=O)N(CCC(N)=O)CC(CCC(=O)O)N(CC(CCCCN)N(CC(CCC(=O)O)NC(N)=O)C(=O)NCCCC(C)C)C(=O)NCCc2ccc(Br)cc2)cc1` (centres undefined), the IC50 (in experiment [1] (read-out: IC50); at Protein Mdm4 (read-out: IC50)) was over 100 µM each time. Consider `COc1ccc(CCCNC(=O)N(CC(CCC(=O)O)NC(N)=O)C(CCCCN)CN(C(=O)NCCc2ccc(Br)cc2)C(CCC(=O)O)CN(CCC(N)=O)C(=O)NCCCc2ccc(Br)cc2)cc1` (centres undefined), for which the IC50 (in experiment [1] (read-out: IC50); on Protein Mdm4 (read-out: IC50)) was 12 µM in each case. As to `NCCCCC(CN(C(=O)NCCc1ccc(Br)cc1)C(CCC(=O)O)CN(CCC(N)=O)C(=O)NCCCc1ccc(Br)cc1)N(CC(CCC(=O)O)NC(N)=O)C(=O)NCCCc1ccc([N+](=O)[O-])cc1` (centres undefined), the IC50 in experiment [1] (read-out: IC50) came to 10 µM; at Protein Mdm4 (read-out: IC50) it was 8.1 µM.

The values above are taken from ChEMBL document CHEMBL1153086, “N-acylpolyamine inhibitors of HDM2 and HDMX binding to p53” (Bioorg Med Chem, 2009).
